Measured values taken from ChEMBL document CHEMBL4725474, “Discovery of a Selective, Covalent IRAK1 Inhibitor with Antiproliferative Activity in MYD88 Mutated B-Cell Lymphoma” (ACS Med Chem Lett, 2020).
The source made the active and inactive calls. The rule behind the calls is not given here.

Assays:
[1] = target: T1, Interleukin-1 receptor-associated kinase 4 (Homo sapiens, UniProt Q9NWZ3); test: Inhibition of wild-type human partial length IRAK4 (M1 to S460 residues) expressed in mammalian expression system by Kinomescan method
T1 sequence (Q9NWZ3 whole entry): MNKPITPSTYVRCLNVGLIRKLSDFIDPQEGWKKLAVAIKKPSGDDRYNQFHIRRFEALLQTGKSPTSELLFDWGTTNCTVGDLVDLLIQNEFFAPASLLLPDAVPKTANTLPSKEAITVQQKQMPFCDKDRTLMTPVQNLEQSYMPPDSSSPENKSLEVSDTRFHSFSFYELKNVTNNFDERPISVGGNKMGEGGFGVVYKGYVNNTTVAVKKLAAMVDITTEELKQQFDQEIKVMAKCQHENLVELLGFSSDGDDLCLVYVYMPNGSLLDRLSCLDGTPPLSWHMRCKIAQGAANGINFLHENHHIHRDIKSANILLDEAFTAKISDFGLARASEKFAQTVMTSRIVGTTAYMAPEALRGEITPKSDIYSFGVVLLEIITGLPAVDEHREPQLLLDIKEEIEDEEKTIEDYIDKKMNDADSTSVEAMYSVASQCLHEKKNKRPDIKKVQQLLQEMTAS

[2] = target: T2, Interleukin-1 receptor-associated kinase 1 (Homo sapiens, UniProt P51617); test: Inhibition of wild-type human partial length IRAK1 (R194 to S712 residues) expressed in mammalian expression system by Kinomescan method
Target sequence in this assay (P51617 whole entry, the tested form may be a part): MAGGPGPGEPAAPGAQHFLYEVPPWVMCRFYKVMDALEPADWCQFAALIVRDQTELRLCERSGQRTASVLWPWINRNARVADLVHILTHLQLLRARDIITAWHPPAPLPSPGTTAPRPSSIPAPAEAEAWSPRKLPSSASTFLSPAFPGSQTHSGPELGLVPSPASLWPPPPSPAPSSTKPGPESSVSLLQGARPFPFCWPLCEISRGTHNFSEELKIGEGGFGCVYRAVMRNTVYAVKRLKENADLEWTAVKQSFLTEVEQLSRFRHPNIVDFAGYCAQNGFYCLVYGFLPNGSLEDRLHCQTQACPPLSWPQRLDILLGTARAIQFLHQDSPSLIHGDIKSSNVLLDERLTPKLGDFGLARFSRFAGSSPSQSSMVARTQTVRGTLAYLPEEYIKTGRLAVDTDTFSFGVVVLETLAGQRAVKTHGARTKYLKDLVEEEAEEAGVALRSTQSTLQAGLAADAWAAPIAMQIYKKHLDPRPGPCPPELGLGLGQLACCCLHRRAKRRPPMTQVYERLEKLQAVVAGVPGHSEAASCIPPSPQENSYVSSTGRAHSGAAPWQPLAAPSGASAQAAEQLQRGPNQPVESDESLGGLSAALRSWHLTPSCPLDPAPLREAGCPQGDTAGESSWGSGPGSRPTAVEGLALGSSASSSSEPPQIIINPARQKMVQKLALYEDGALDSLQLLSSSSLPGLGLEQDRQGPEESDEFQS

[3] = target: T2, Interleukin-1 receptor-associated kinase 1; test: Inhibition of recombinant IRAK1 (unknown origin) by Invitrogen adapta assay
Target sequence in this assay (P51617 whole entry, the tested form may be a part): as above

OCI-Ly3 = test: Cytotoxicity against human OCILY3 cells expressing MYD88 mutant assessed as cell killing measured after 72 hrs by CellTiter-Glo luminescent cell viability assay; format: functional, cell-based
How it was run: (§1)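 Cells were exposed to inhibitors for 72 h, and viability was read by CellTiter-Glo luminescence. EC50 values were derived from dose–response curves.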

OCI-LY19 = test: Cytotoxicity against human OCILY19 cells expressing MYD88 mutant assessed as cell killing measured after 72 hrs by CellTiter-Glo luminescent cell viability assay; format: functional, cell-based; how it was run: as §1
[4] = target: T2, Interleukin-1 receptor-associated kinase 1; test: Covalent binding affinity to recombinant IRAK1 (unknown origin) assessed as labeling at Cys302 residue site measured after 2 hrs by LC-MS analysis
Target sequence in this assay (P51617 whole entry, looked up, the tested form may be a part): as the sequence (P51617 whole entry, the tested form may be a part) above

[5] = target: T2, Interleukin-1 receptor-associated kinase 1; test: Inhibition of desthio-biotinylated JH-XIII-39-01 probe binding to IRAK1 in human BCWM1 cells assessed as blocking of IRAK1 pulldown at 5 to 10 uM measured after 90 mins by Western blot based pulldown assay; format: cell-based
Target sequence in this assay (P51617 whole entry, looked up, the tested form may be a part): as the sequence (P51617 whole entry, the tested form may be a part) above

RPMI-8226 = test: Cytotoxicity against human RPMI-8226 cells expressing MYD88 mutant assessed as cell killing measured after 72 hrs by CellTiter-Glo luminescent cell viability assay; format: functional, cell-based; how it was run: as §1
[6] = Cytotoxicity against human BCWM1 cells expressing MYD88 mutant assessed as cell killing measured after 72 hrs by CellTiter-Glo luminescent cell viability assay; format: functional, cell-based; settings: BCWM1, 72 h; how it was run: as §1
TMD8 = test: Cytotoxicity against human TMD8 cells expressing MYD88 mutant assessed as cell killing measured after 72 hrs by CellTiter-Glo luminescent cell viability assay; format: functional, cell-based; how it was run: as §1
[7] = Cytotoxicity against human HBL1 cells expressing MYD88 mutant assessed as cell killing measured after 72 hrs by CellTiter-Glo luminescent cell viability assay; format: functional, cell-based; how it was run: as §1
[8] = target: T1, Interleukin-1 receptor-associated kinase 4; test: Inhibition of IRAK4 (unknown origin) using methylcoumarin-labeled peptide as substrate in presence of ATP by FRET assay
[9] = target: T3, Mitogen-activated protein kinase kinase kinase 19 (Homo sapiens, UniProt Q56UN5); test: Inhibition of wild-type human partial length YSK4 (T1019 to H1328 residues) expressed in mammalian expression system by Kinomescan method
T3 sequence (Q56UN5 whole entry): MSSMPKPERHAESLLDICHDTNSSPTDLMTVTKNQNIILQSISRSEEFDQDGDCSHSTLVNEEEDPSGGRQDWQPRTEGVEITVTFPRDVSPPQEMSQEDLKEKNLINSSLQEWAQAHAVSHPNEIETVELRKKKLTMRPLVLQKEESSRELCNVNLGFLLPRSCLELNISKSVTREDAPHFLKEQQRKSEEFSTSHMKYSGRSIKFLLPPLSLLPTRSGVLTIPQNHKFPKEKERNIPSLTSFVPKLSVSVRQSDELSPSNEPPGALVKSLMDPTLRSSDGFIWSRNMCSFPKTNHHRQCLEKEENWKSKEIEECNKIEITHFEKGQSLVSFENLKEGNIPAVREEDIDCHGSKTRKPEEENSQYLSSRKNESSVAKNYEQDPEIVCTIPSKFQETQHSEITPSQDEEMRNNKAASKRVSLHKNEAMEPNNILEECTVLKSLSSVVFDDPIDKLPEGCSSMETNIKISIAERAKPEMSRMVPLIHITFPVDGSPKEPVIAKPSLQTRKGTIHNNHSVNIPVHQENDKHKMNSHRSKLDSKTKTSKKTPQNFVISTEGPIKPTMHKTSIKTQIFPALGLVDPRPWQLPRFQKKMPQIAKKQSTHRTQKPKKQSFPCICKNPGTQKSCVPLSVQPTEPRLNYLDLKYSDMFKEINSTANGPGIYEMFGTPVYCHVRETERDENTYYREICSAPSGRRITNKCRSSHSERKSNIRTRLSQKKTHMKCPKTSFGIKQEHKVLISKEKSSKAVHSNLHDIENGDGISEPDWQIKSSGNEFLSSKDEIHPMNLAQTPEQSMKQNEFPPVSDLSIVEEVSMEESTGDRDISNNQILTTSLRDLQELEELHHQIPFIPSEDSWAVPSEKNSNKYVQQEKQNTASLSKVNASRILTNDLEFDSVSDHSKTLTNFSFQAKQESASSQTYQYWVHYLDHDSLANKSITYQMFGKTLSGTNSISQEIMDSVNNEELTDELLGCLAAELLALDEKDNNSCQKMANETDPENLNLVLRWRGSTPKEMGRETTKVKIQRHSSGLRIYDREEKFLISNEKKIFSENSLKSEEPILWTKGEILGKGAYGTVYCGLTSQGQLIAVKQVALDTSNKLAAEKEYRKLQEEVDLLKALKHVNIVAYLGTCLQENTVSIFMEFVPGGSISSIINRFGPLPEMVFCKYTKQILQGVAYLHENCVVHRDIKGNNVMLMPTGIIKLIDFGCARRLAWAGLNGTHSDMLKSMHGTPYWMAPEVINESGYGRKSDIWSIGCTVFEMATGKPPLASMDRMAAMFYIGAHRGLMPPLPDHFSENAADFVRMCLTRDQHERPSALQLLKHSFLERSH

[10] = Cytotoxicity against human MWCL1 cells expressing MYD88 mutant assessed as cell killing measured after 72 hrs by CellTiter-Glo luminescent cell viability assay; format: functional, cell-based; how it was run: as §1
Ramos = test: Cytotoxicity against human Ramos cells expressing MYD88 mutant assessed as cell killing measured after 72 hrs by CellTiter-Glo luminescent cell viability assay; format: functional, cell-based; how it was run: as §1
OCI-Ly7 = test: Cytotoxicity against human OCILY7 cells expressing MYD88 mutant assessed as cell killing measured after 72 hrs by CellTiter-Glo luminescent cell viability assay; format: functional, cell-based; how it was run: as §1
[11] = target: T2, Interleukin-1 receptor-associated kinase 1; test: Covalent binding affinity to recombinant IRAK1 (unknown origin) assessed as labeling at Cys307 residue site measured after 2 hrs by LC-MS analysis
Target sequence in this assay (P51617 whole entry, looked up, the tested form may be a part): as the sequence (P51617 whole entry, the tested form may be a part) above

[12] = target: T2, Interleukin-1 receptor-associated kinase 1; test: Inhibition of desthio-biotinylated JH-XIII-39-01 probe binding to IRAK1 in human BCWM1 cells assessed as blocking of IRAK1 pulldown at 5 uM measured after 90 mins by Western blot based pulldown assay; format: cell-based
Target sequence in this assay (P51617 whole entry, looked up, the tested form may be a part): as the sequence (P51617 whole entry, the tested form may be a part) above

[13] = target: T2, Interleukin-1 receptor-associated kinase 1; test: Covalent binding affinity to recombinant IRAK1 (unknown origin) assessed as labeling at Cys302/Cys307 residue sites at ratio 3:1 measured after 2 hrs by LC-MS analysis
Target sequence in this assay (P51617 whole entry, looked up, the tested form may be a part): as the sequence (P51617 whole entry, the tested form may be a part) above

[14] = Homo sapiens, OCI-Ly3, 72 h, read-out: EC50
[15] = Homo sapiens, OCI-LY19, 72 h, read-out: EC50
[16] = Homo sapiens, RPMI-8226, 72 h, read-out: EC50
[17] = Homo sapiens, TMD8, 72 h, read-out: EC50
[18] = Homo sapiens, HBL1, 72 h, read-out: EC50
[19] = Homo sapiens, MWCL1, 72 h, read-out: EC50
[20] = Homo sapiens, Ramos, 72 h, read-out: EC50
[21] = Homo sapiens, OCI-Ly7, 72 h, read-out: EC50

| Compound | EC50 (OCI-LY19; [15]) | EC50 (RPMI-8226; [16]) | EC50 [6] | EC50 (TMD8; [17]) | EC50 [7, 18] | EC50 [10, 19] | EC50 (OCI-Ly7; [21]) | EC50 (OCI-Ly3; oci-ly3) | EC50 (RPMI-8226; rpmi-8226) | EC50 (Ramos; ramos) | EC50 (TMD8; tmd8) | EC50 ([7]; hbl1) | also measured |
| --- | --- | --- | --- | --- | --- | --- | --- | --- | --- | --- | --- | --- | --- |
| CN(C)C/C=C/C(=O)Nc1cccc(C(=O)Nc2ccc(Nc3nccc(-c4cccnc4)n3)cc2)c1 | – | – | – | – | – | – | – | – | – | – | – | – | IC50 [1]: > 10 µM; IC50 [2]: 0.0142 µM |
| CC1NC(=O)NC1CCCCCC(=O)NCCOCCOCCOCCNC(=O)CCN(C)C/C=C/C(=O)Nc1cccc(C(=O)Nc2ccc(NC(=O)c3cccc(-c4ccn[nH]4)n3)cc2)c1 (stereo not given) | – | – | – | – | – | – | – | – | – | – | – | – | IC50 [3]: 0.07 µM |
| C=CC(=O)Nc1cccc(C(=O)Nc2ccc(NC(=O)c3cccc(-c4ccn[nH]4)n3)cc2)c1 | 0.59 µM | 5.13 µM | 1.02 µM | 2.4 µM | 12.1 µM | 3.88 µM | 2.39 µM | – | – | – | – | – | EC50 (OCI-Ly3; [14]): 9.72 µM; Activity [4]: Active; inhibition [5]: Active; IC50 [8]: > 10 µM; IC50 [9]: 0.057 µM; EC50 (Ramos; [20]): 1.79 µM |
| C=CC(=O)Nc1ccc(C(=O)Nc2ccc(NC(=O)c3cccc(-c4ccn[nH]4)n3)cc2)cc1 | 0.71 µM | – | 2.54 µM | 5.26 µM | 14.6 µM | 4.91 µM | 5.16 µM | Not Active | Not Active | Not Active | – | – | Activity [11]: Active |
| COc1cc(N2CCOCC2)ccc1NC(=O)c1cccc(-c2ccn[nH]2)n1 | – | – | – | – | – | – | – | – | – | – | – | – | IC50 [1]: 0.017 µM; IC50 [2]: 0.009 µM |
| CN(C)C/C=C/C(=O)Nc1cccc(C(=O)Nc2ccc(NC(=O)c3cccc(-c4ccn[nH]4)n3)cc2)c1 | 1.8 µM | 19.8 µM | 5.62 µM | 10.6 µM | 18.2 µM | 8.13 µM | 7.65 µM | – | – | – | – | – | EC50 (OCI-Ly3; [14]): 14.3 µM; IC50 [3]: 0.052 µM; inhibition [12]: Active; EC50 (Ramos; [20]): 6.99 µM |
| C=CC(=O)Nc1ccc(C(=O)Nc2cccc(NC(=O)c3cccc(-c4ccn[nH]4)n3)c2)cc1 | – | – | 418 µM | – | – | – | – | Not Active | Not Active | Not Active | Not Active | Not Active | EC50 (OCI-LY19; oci-ly19): Not Active; IC50 [8]: > 10 µM; Activity [13]: Active; EC50 ([10]; mwcl1): Not Active; EC50 (OCI-Ly7; oci-ly7): Not Active |
| CCC(=O)Nc1cccc(C(=O)Nc2ccc(NC(=O)c3cccc(-c4ccn[nH]4)n3)cc2)c1 | 7.79 µM | 31.1 µM | 19.9 µM | – | – | – | 20.7 µM | Not Active | – | Not Active | Not Active | Not Active | EC50 ([10]; mwcl1): Not Active |
| C=CC(=O)Nc1cccc(C(=O)Nc2cccc(NC(=O)c3cccc(-c4ccn[nH]4)n3)c2)c1 | 2.9 µM | – | 12.8 µM | – | – | 29 µM | 16.1 µM | Not Active | Not Active | Not Active | Not Active | Not Active | Activity [4]: Active; inhibition [5]: Active |
